Results from ChEMBL document CHEMBL1133729, “Design, synthesis, and structure-activity relationships of phthalimide-phenylpiperazines: a novel series of potent and selective alpha(1)(a)-adrenergic receptor antagonists” (J Med Chem, 2000).
Values belong to the compound of their own block, whether it stands above or below them.

What was measured:
[1] = tested on: Alpha-1D/Alpha-1A adrenergic receptor (Homo sapiens); test: Ratio of binding affinity towards Alpha1d to Alpha-1A
[2] = target: T1, Serotonin 1 (5-HT1) receptor (Rattus norvegicus, UniProt P28564+P30940+P19327+P28565); test: Binding affinity towards 5-hydroxytryptamine 1 receptor was determined in rat cerebral cortex using [3H]5-HT as radioligand; format: tissue-based
Outline: (§1)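 Rat cerebral cortex membranes incubated with [3H]5-HT for 10 min at 37 °C in 50 mM Tris-HCl, 150 mM NaCl, 5 mM EDTA, pH 7.4. Nonspecific binding defined with 10 μM 5-HT. Filtration, then liquid scintillation counting. Ki derived from IC50 by Cheng–Prusoff; mean of three independent experiments.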

[3] = target: Alpha-2A adrenergic receptor (Homo sapiens, UniProt P08913); test: Binding affinity towards recombinant human alpha-2A adrenergic receptor was determined using [3H]MK-912 as radioligand
Outline: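 Membranes from CHO cells expressing recombinant human α2a receptor; competition with [3H]MK912, 60 min at 25 °C, in 50 mM Tris-HCl/150 mM NaCl/5 mM EDTA pH 7.4. Nonspecific binding defined with 10 μM WB4101. Filtration, washing, scintillation counting. IC50 by nonlinear regression, Ki via Cheng–Prusoff; mean ± SEM of three independent experiments.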

[4] = target: T2, 5-hydroxytryptamine receptor 1A (Homo sapiens, UniProt P08908); test: Binding affinity towards recombinant human Compound at 1 uM was tested for the inhibition of radioligand [3H]8-OH-DPAT binding to recombinant human 5-hydroxytryptamine 1A receptor was determined using [3H]8-OH-DPAT as radioligand
Outline: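 Recombinant human 5-HT1A receptor expressed in CHO cell membranes. [3H]8-OH-DPAT binding for 60 min at 25 °C in Tris/NaCl/EDTA buffer, pH 7.4. Nonspecific binding defined with 10 μM metergoline. Percent inhibition measured at 1 μM test compound in duplicate; filtration and scintillation counting.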

[5] = target: T3, D(4) dopamine receptor (Homo sapiens) (UniProt P21917); test: Compound at 1 uM was tested for the inhibition of radioligand [3H]spiperone binding to recombinant human Dopamine receptor D4
T3 sequence (whole entry): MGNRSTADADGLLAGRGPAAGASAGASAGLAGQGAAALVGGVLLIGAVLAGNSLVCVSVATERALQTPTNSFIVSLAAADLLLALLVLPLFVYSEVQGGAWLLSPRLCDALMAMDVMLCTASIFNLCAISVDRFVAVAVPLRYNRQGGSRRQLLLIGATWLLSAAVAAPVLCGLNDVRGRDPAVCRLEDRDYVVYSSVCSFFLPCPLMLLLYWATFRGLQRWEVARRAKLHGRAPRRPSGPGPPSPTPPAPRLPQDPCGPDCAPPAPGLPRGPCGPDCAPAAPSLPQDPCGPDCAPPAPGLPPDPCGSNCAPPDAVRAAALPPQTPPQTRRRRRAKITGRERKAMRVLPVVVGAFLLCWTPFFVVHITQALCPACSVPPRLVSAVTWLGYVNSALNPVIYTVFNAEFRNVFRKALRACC
Outline: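 Recombinant human D4.7 in CHO cell membranes; [3H]spiperone for 120 min at 25 °C, pH 7.4 Tris-HCl/NaCl/EDTA; haloperidol (10 μM) for nonspecific binding. Compound at 1 μM, percent inhibition determined in duplicate; filtration, scintillation counting.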

[6] = target: T2, 5-hydroxytryptamine receptor 1A; test: Binding affinity towards recombinant human 5-hydroxytryptamine 1A receptor was determined using [3H]8-OH-DPAT as radioligand
Outline: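 Human 5-HT1A receptor expressed in CHO cells, membranes used. [3H]8-OH-DPAT, 60 min at 25 °C in Tris-HCl/NaCl/EDTA buffer, pH 7.4. Metergoline (10 μM) gave nonspecific binding. Filtered, scintillation counted. Ki from IC50 (nonlinear regression) by Cheng–Prusoff, mean ± SEM of three independent experiments.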

Histamine H1 receptor = Histamine H1 receptor (Cavia porcellus, UniProt P31389); test: Binding affinity towards histamine H1 receptor was determined in guinea pig brain using [3H]pyrilamine as radioligand
Outline: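 Guinea pig brain membranes as source of central H1 receptors; [3H]pyrilamine, 25 °C for 60 min in 50 mM Tris-HCl, 150 mM NaCl, 5 mM EDTA, pH 7.4; nonspecific binding with 1 μM pyrilamine. Filtration, scintillation counting. Ki by Cheng–Prusoff from fitted IC50, mean ± SEM of three experiments.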

[7] = target: Dihydropyridine-sensitive L-type Ca2+ channel (Rattus norvegicus, UniProt P22002+P27732+Q02485); test: Inhibition of [3H]nitrendipine binding to Dihydropyridine-sensitive L-type [Ca2+] channel in rat cerebral cortex at 10 uM; format: tissue-based; conditions: probe [3H]nitrendipine
Outline: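 Rat cerebral cortex membranes as source of dihydropyridine-sensitive L-type Ca2+ channels; [3H]nitrendipine, 25 °C for 90 min, pH 7.4 Tris-HCl/NaCl/EDTA; 1 μM nifedipine for nonspecific binding. Percent inhibition at the single compound concentration given in each line; filtration, scintillation counting.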

[8] = target: T1, Serotonin 1 (5-HT1) receptor; test: Binding affinity towards central 5-hydroxytryptamine 1 receptor was determined in rat cerebral cortex using [3H]5-HT as radioligand; format: tissue-based
Outline: as §1

T2 sequence (P08908 whole entry): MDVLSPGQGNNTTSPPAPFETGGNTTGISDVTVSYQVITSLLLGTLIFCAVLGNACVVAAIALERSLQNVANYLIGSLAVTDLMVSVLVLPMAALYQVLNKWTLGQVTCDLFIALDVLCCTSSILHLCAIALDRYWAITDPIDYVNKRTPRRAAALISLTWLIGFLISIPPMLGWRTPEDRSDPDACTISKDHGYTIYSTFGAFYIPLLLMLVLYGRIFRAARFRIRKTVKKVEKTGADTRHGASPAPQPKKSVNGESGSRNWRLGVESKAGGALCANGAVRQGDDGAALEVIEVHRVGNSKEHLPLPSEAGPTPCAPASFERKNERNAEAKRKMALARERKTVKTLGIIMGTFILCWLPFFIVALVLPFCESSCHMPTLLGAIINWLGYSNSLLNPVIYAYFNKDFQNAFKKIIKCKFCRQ
Histamine H1 receptor, sequence (P31389 whole entry): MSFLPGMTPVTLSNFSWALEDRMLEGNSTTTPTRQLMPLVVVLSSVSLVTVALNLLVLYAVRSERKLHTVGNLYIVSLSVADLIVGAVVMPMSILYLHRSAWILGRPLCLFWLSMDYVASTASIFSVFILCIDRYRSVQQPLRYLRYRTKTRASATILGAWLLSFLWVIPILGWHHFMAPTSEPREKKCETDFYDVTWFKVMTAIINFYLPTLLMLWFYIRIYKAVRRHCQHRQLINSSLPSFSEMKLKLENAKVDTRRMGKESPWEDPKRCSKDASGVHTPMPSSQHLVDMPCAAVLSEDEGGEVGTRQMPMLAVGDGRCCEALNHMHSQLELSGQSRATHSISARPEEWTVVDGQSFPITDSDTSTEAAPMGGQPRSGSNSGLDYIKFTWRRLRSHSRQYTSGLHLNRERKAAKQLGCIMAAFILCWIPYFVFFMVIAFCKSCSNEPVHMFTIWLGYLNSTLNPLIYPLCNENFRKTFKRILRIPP
Alpha-2A adrenergic receptor, sequence (P08913 whole entry): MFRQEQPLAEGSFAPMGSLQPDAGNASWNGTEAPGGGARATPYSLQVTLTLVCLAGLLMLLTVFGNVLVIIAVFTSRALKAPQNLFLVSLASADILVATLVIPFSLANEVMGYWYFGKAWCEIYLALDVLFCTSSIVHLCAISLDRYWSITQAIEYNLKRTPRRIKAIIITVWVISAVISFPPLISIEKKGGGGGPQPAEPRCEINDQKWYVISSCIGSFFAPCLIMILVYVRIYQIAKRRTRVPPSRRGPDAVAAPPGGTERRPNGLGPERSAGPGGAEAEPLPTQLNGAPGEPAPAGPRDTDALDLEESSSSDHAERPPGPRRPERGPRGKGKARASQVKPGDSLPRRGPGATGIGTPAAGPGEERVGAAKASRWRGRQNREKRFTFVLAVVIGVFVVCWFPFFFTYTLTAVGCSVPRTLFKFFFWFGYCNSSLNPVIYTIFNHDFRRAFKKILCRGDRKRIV

Ratio [1]: 231
Structure (SMILES): Cc1ccc(N2C(=O)c3ccc(C(=O)NCCCN4CCN(c5ccccc5OC(C)C)CC4)cc3C2=O)cc1

Ki [2]: 944 nM
Ki [3]: 63 nM
Ki [4]: 0.79 nM
Structure (SMILES): CCOc1ccccc1OCCN[C@H](C)Cc1ccc(OC)c(S(N)(=O)=O)c1 [TAMSULOSIN]

inhibition [5]: 50%
Structure (SMILES): Cc1ccc(N2C(=O)c3ccc(C(=O)NC[C@H](O)CN4CCN(c5ccccc5OC(C)C)CC4)cc3C2=O)cc1

Ki [6]: 15 nM
Ki (Histamine H1 receptor): 38 nM
inhibition at 10 µM [7]: 53%
Ki [8]: 773 nM
Structure (SMILES): CC(C)Oc1ccccc1N1CCN(C[C@@H](O)CNC(=O)c2ccc3c(c2)C(=O)N(c2ccc(N(C)C)cc2)C3=O)CC1
